{
  "source": "ChEMBL document CHEMBL1158358",
  "about": "“Synthesis, antimicrobial and cytotoxic activities of some 5-arylidene-4-thioxo-thiazolidine-2-ones” (Eur J Med Chem, 2009)",
  "key": {"[1]": {"test_system": "Candida albicans", "assay": "Antimicrobial activity against Candida albicans UFPEDA 1007 at 25 ug/disk after 48 hrs by disk diffusion method", "type": "functional", "conditions": "UFPEDA 1007, 48 h, read-out: IZ", "method_in_brief": "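Preliminary screen: 6 mm paper disks bearing the agent placed on agar plates inoculated with a standardized microbial suspension. Negative control was DMSO-only disks. Inhibition zones are means of n = 3; no zone or a mean zone below 7 mm was scored as no sensitivity.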"}, "[2]": {"test_system": "Candida albicans", "assay": "Antimicrobial activity against Candida albicans UFPEDA 1007 after 48 hrs by twofold serial dilution technique", "type": "functional", "conditions": "UFPEDA 1007, 48 h", "method_in_brief": "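MIC was determined by twofold serial dilution. Bacteria were tested in plates at 10⁵ CFU/plate and read after 20 h. C. albicans was tested in tubes at 10³ CFU/tube and read after 48 h. All incubations were at 35 °C. Medium plus DMSO served as the negative control.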"}, "[3]": {"test_system": "HEp-2", "assay": "Cytotoxicity against human Hep2 cells after 72 hrs by MTT assay", "type": "functional, cell-based", "conditions": "HEp-2, 72 h", "method_in_brief": "(§1)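 MTT antiproliferative assay. Cells were diluted to 10⁵ cells/mL in 96-well plates and preincubated for 24 h at 37 °C in humid 5% CO₂. Compounds or vincristine (reference) were then added. Formazan was dissolved and OD read at 540 nm, compared with medium-only control cells. Run in triplicate.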"}, "[4]": {"test_system": "NCI-H292", "assay": "Cytotoxicity against human NCI-H292 cells after 72 hrs by MTT assay", "type": "functional, cell-based", "conditions": "NCI-H292, 72 h", "method_in_brief": "as §1"}},
  "data": [
    {"compound": "CC(=O)N1CCN(c2ccc(OCC3COC(Cn4ccnc4)(c4ccc(Cl)cc4Cl)O3)cc2)CC1", "note": "(centres undefined) [KETOCONAZOLE]", "values": [
      {"measurement": "zone of inhibition at 25 µg/disc", "setting": "[1]", "value": 28, "unit": "mm"},
      {"measurement": "MIC", "setting": "[2]", "value": "≤ 1", "unit": "µg/mL"}
    ]},
    {"compound": "CC[C@]1(O)C[C@H]2CN(CCc3c([nH]c4ccccc34)[C@@](C(=O)OC)(c3cc4c(cc3OC)N(C=O)[C@H]3[C@@](O)(C(=O)OC)[C@H](OC(C)=O)[C@]5(CC)C=CCN6CC[C@]43[C@@H]65)C2)C1", "note": "[VINCRISTINE]", "values": [
      {"measurement": "IC50", "setting": "[3]", "value": 0.003, "unit": "µg/mL"},
      {"measurement": "IC50", "setting": "[4]", "value": 0.04, "unit": "µg/mL"}
    ]}
  ]
}
